# Source: PubChem BioAssay (Broad Institute)
# An excerpt weighted towards active compounds, which were near 3.3% of everything screened.
# Xi reactivation: reactivates the inactive X chromosome in mouse fibroblasts; XiGFP mouse fibroblasts, % GFP-positive cells imaging, 3 d; cells co-treated with 5-aza-dC sensitizer; scaled so ellipticine positive control = 100%; AID 743238; actives 0.055% (n = 360,000); activation, % at 7.58 µM;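 active = mean normalized replicate activation at least 10% and every replicate at or above 10%; inconclusive = only one of the two criteria met; inactive = mean below 10% and not all replicates reach 10%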
#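 System: SV40-immortalized XiGFP fibroblast cells, line 68-5-11 / Incubation: 3-day compound exposure, then 15 min fixation at room temperature / Compound: single concentration per compound, delivered by pin transfer / Buffer or medium: DMEM plus 5-aza-dC sensitizer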
# FGF22 binding: shifts melting point of recombinant human FGF22; Q9HCT0; recombinant FGF22 thermal shift, SYPRO orange fluorescence; percent of sucrose octasulfate shift, DMSO zero; activity (Tm shift, normalised), % at 9.99 µM; actives 1.5% (n = 340,000);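 active = mean Tm shift, scaled 0 neutral to 100 positive control, at about 1.3% or above, every replicate too, limit read from the data; inconclusive = no clear call, values can overlap the other calls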
# Target sequence (Q9HCT0 whole entry, looked up): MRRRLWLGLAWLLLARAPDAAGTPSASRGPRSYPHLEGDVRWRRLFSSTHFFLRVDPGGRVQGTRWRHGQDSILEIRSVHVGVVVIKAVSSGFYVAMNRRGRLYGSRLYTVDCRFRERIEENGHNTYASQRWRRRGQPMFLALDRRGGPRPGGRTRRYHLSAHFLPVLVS
# E-sel inducer: induces E-selectin expression in human endothelial cells | P16581 | HUVEC E-selectin immunofluorescence imaging; normalized: neutral wells 0, TNF-alpha wells 100 | activation, % at 7.58 µM | actives 0.37% (n = 260,000);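 active = mean E-selectin-positive cell signal at least 10% of the positive control, reached in at least 60% of replicates, without over 20% cell loss; inconclusive = no rule given, readout overlaps actives, possibly toxicity-flagged; inactive = the rest, including those meeting only one limit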
#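 Read-out basis: % PE-positive cells; Test system: HUVEC primary endothelial cells; Technique: immunofluorescence imaging; Dosing: single-point compound dose.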
# DENV2 CPE rescue: inhibitors of DENV2 cytopathic effect | CPE inhibition, % at 9.99 µM | DENV2-infected cells, cytopathic effect rescue, plate reader | actives 1.7% (n = 350,000); in the data active = CPE inhibition above about 20%, passing the limit was not always enough; inconclusive = no clear call, values can overlap the other calls; tested in BHK-21 cells
# PglD DTNB: PglD (C. jejuni) enzyme inhibition. purified PglD enzyme, DTNB colorimetric CoA detection. inhibition, % at 12.5 µM. actives 0.098% (n = 360,000). AID 602405; in the data active = inhibition above about 16%, passing the limit was not always enough; inconclusive = no clear call, values can overlap the other calls
# C2C12 statin: suppression of simvastatin myotoxicity; AID 602340; rescue of ATP level, % at 7.49 µM; actives 0.78% (n = 330,000); C2C12 myotubes + simvastatin, ATP luminescence, 48 h; scaled: DMSO 0, geranylgeraniol control 100;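 active = mean ATP rescue above about 67%, or every replicate alone reaching that limit, limit read from the data, passing the limit was not always enough; inconclusive = no clear call, values can overlap the other calls; inactive = mean under the limit and some replicate under it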;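 also: myotubes were challenged with 10 µM simvastatin during compound exposure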
# Numbers stand for hits; . = inactive; ? = inconclusive; / = not tested or not shown; ! = not active in a repeat.
SMILES,Xi reactivation,FGF22 binding,E-sel inducer,DENV2 CPE rescue,PglD DTNB,C2C12 statin
CC(=O)Nc1cc(-c2ccc(C(=O)NC3CC3)cc2)cn2c(-c3cccc(C(F)(F)F)c3)cnc12,.,.,.,38,.,.
CCc1ccc(-n2c(=S)sc3c(=O)n(-c4ccccc4C)c(SCC(=O)O)nc32)cc1,.,.,60,.,.,.
COCC(=O)N1CC[C@@H]2[C@H]1c1cc(C#Cc3ccccc3)ccc1N[C@@H]2CO,.,.,.,.,.,.
CC1CC(=O)c2cc(-c3ccccc3)oc2C1 (stereo not given),.,/,.,.,.,.
Cc1ccc(S(=O)(=O)N(C)C[C@@H]2Oc3c(NC(=O)Nc4ccccc4)cccc3C(=O)N([C@H](C)CO)C[C@@H]2C)cc1,.,.,/,.,.,.
Cn1c(=O)c([N+](=O)[O-])c(-n2ccnc2)c2ccccc21,.,.,.,.,/,/
Cc1ccc(S(=O)(=O)NCCN=C(CN2CCOCC2)NS(=O)(=O)c2ccc(C)cc2)cc1,/,/,/,/,.,/
Cc1noc(C)c1S(=O)(=O)Nc1ccc2c(c1)C(=O)N([C@H](C)CO)C[C@H](C)[C@@H](CN(C)C(=O)CCCN(C)C)OCCCC[C@H](C)O2,.,.,.,79.0,.,/
CO[C@@H]1CN(C)C(=O)c2cc(NC(=O)c3ccccc3)ccc2OC[C@@H](C)N(C(=O)C2CC2)C[C@H]1C,.,.,.,.,.,.
CC=Cc1ccc2n(c1=O)C[C@H]1[C@H](CO)[C@@H](C(=O)NCCC)[C@@H]2N1C(=O)C1CCCC1 (mixture of isomers),.,.,.,.,.,.
O=C(Nc1cccc(-n2cnnn2)c1)C1CCCN(C(=O)Cc2cccc(Cl)c2)C1 (stereo not given),.,.,/,61,.,.
CCO[C@@H]1OC(C(=O)NCc2nc3ccccc3[nH]2)=C[C@H](c2coc3ccccc3c2=O)[C@H]1CCCO,.,.,.,50,.,.
CC(C)n1cc(/C=C2\NC(=O)N(c3cccc(Cl)c3)C2=O)c2ccccc21,/,/,/,/,.,115.4
C[C@@H]1CN([C@@H](C)CO)C(=O)Cc2cc(NC(=O)Cn3cnnn3)ccc2O[C@@H]1CN(C)S(=O)(=O)c1ccc(F)cc1,.,.,.,.,.,.
CCCCn1c(=O)c(CC(C)=O)nc2ccccc21,.,44,/,.,.,.
O=C(Nc1cccc(Cl)c1)c1csc(COCCO)n1,.,.,.,.,.,.
O=C(NCC[C@H]1CC[C@H](NC(=O)c2cccnc2)[C@H](CO)O1)Nc1ccc(C(F)(F)F)cc1,.,.,.,?,.,.
Cc1ccc(-c2ccc3nnc(SCC(N)=O)n3n2)cc1,.,43.0,/,.,/,/
O=C(C[C@H]1CC[C@@H](NS(=O)(=O)c2cccc(F)c2)[C@H](CO)O1)N1CCCCC1,.,.,.,25.4,.,.
COc1ccc(COCC23N=C4SCc5ccccc5C(=O)N4[C@H](c4ccccc4O2)[C@H]3CO[Si](C)(C)C(C)(C)C)cc1,/,.,/,27.9,.,/
COCCNC(=O)CN(C(=O)CCC(=O)Nc1nccs1)c1ccccc1OC,/,/,/,/,.,109
C[C@@H]1CCCCO[C@H](CN(C)Cc2ccc(C(=O)O)cc2)[C@@H](C)CN([C@@H](C)CO)C(=O)c2cc(NC(=O)c3ccccc3)ccc2O1,.,.,.,.,.,/
C[C@H](CO)N1C[C@H](C)[C@@H](CN(C)C(=O)Nc2cccc(C(F)(F)F)c2)OCc2ccccc2-c2c(n(C)c3ccccc23)C1=O,.,.,.,.,/,/
O=C(C[C@H]1C/C=C\CC[C@H](Cc2ccc(F)cc2)C(=O)O[C@@H](c2ccccc2)CNC1=O)N[C@H](CO)Cc1ccccc1,.,.,.,86,.,.
CCCCNc1nc2c(c(=O)[nH]c(=O)n2C)n1CCCc1ccccc1,.,43.3,.,.,.,.
SMILES,Xi reactivation,FGF22 binding,E-sel inducer,DENV2 CPE rescue,PglD DTNB,C2C12 statin
COc1ccc(S(=O)(=O)N2C[C@@H](O)COC[C@@H]3O[C@@H](CC(=O)NCc4ccc(Cl)c(Cl)c4)CC[C@H]32)cc1,.,.,.,.,.,.
O=C(Nc1ccc2c(c1)OCCO2)c1oc2ccccc2c1NC(=O)C1CC1,.,43,/,.,/,/
COc1ccc(NC(=O)c2ccc3nc(-c4ccccc4)c(-c4ccccc4)nc3c2)c(OC)c1,.,.,/,.,/,/
CCNC(=O)C[C@@H]1CC[C@@H]2[C@H](COc3ccc(NC(=O)Nc4ccc(C)cc4)cc3C(=O)N2C)O1,.,.,.,.,.,.
COCC(=O)Nc1ccc2c(c1)[C@@H]1C[C@H](CC(=O)OC)O[C@H](CO)[C@@H]1O2,.,.,.,28!,.,.
CC(=O)Nc1ccc(NC(=O)CSc2nc(N)c(NC(=O)c3ccccc3F)c(=O)[nH]2)cc1,.,.,.,.,.,.
